Active and inactive are the calls of the source. No cut-off for these calls is given here.
Key:
[1] = biological target: T1, GABA A receptor alpha-1/beta-1/gamma-2 (Homo sapiens) (UniProt P14867+P18507+P18505); assay: (§1) Antagonist at human recombinant GABA-A alpha1beta1gamma2L receptor expressed in Xenopus laevis oocytes assessed as blockade of diazepam-induced potentiation of GABA-induced chloride current at 10 uM incubated 60 seconds before addition of GABA measured after 30 seconds at holding potential -70 mV by two-microelectrode voltage clamp technique; type: functional, cell-based; conditions: Oocyte
[2] = biological target: T2, GABA-A receptor; alpha-1/beta-2/gamma-2 (Homo sapiens) (UniProt P14867+P47870+P18507); assay: (§2) Modulation of human recombinant GABA-A alpha1beta2gamma2L receptor expressed in Xenopus laevis oocytes assessed as effect on GABA-induced chloride current at 1 uM incubated 60 seconds before addition of GABA measured after 30 seconds at holding potential -70 mV by two-microelectrode voltage clamp technique relative to control; type: cell-based; conditions: Oocyte
[3] = biological target: T3, GABA-A receptor; alpha-5/beta-3/gamma-2 (Homo sapiens, UniProt P18507+P28472+P31644); assay: Displacement of [3H]flumazenil from human recombinant GABA-A alpha5beta3gamma2L receptor in HEK293 cells; type: cell-based
T3 sequence (P18507 whole entry): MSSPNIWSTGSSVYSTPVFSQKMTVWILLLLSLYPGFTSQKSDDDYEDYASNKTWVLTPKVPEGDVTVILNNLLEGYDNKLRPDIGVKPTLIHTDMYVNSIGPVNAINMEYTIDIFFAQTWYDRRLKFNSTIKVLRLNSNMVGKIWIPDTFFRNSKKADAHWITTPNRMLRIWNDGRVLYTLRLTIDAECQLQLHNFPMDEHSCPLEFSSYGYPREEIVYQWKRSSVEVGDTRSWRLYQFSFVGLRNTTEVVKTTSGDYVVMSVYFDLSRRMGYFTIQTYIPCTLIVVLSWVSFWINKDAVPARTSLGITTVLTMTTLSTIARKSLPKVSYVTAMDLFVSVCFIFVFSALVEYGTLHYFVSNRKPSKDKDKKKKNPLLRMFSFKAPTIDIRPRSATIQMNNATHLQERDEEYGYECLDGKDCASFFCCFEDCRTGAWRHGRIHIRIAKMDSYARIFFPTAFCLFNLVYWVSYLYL
T3 sequence (P28472 whole entry): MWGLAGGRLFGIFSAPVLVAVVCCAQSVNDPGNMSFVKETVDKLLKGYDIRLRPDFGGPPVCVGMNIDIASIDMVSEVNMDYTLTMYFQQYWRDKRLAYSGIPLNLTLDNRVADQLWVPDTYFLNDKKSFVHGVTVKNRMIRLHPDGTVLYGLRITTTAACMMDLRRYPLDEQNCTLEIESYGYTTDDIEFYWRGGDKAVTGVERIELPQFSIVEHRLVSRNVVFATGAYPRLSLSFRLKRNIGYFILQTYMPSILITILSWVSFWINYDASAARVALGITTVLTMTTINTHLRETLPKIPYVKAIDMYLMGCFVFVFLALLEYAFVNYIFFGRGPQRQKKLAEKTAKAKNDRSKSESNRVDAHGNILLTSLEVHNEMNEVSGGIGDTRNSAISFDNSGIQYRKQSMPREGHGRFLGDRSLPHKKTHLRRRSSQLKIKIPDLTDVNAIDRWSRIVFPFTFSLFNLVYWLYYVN
T3 sequence (P31644 whole entry): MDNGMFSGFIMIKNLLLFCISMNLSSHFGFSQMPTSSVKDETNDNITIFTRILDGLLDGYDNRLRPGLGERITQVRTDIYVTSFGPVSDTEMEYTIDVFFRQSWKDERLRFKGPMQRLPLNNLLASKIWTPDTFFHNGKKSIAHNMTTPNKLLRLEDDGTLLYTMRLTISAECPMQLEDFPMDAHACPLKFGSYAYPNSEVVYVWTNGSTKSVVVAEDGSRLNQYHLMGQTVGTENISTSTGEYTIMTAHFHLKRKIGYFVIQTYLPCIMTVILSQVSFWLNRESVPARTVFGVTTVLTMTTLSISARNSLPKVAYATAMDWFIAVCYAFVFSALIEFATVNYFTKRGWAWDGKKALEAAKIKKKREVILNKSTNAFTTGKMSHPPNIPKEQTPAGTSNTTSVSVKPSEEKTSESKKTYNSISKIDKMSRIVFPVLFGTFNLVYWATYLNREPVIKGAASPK
Summary of the method: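 Membranes came from stably transfected HEK293 lines expressing α2β2γ2 or α5β3γ2, grown in MEM/EBSS with 10% FCS at 37 C, and were resuspended in 10 mM potassium phosphate pH 7.4 with 100 mM KCl. […] At least six concentrations were tested, DMSO ≤1%. Ki was obtained by Cheng–Prusoff from n = 3 experiments run in triplicate.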

[4] = biological target: T1, GABA A receptor alpha-1/beta-1/gamma-2 (Homo sapiens); assay: as §2, with “alpha1beta1gamma2L” for “alpha1beta2gamma2L”, “10” for “1”; type: cell-based; conditions: Oocyte
[5] = organism: Bos taurus; assay: Ratio of Ki for central benzodiazepine receptor in bovine cortical membrane to Ki for central benzodiazepine receptor in bovine cortical membrane in presence of 50 uM GABA; type: cell membranes
[6] = test system: Oocyte; assay: as §2, with “alpha5beta2gamma2L” for “alpha1beta2gamma2L”; type: cell-based
[7] = biological target: T2, GABA-A receptor; alpha-1/beta-2/gamma-2 (Homo sapiens); assay: as §2, with “at 10” for “at 1”; type: cell-based; conditions: Oocyte
[8] = test system: Oocyte; assay: as §1, with “alpha5beta2gamma2L” for “alpha1beta1gamma2L”; type: functional, cell-based
Summary of the method: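 Oocytes expressing human α1β2γ2L, α2β1γ2L or α5β2γ2L receptors were clamped at −70 mV. Compound at 10 μM was tested against the enhancement of the GABA EC10 response by 1.0 μM diazepam, with 60 s preapplication and 30 s coapplication. The response was expressed as percent potentiation, from 2–3 oocytes.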

[9] = organism: Homo sapiens; assay: Ratio of Ki for central benzodiazepine receptor in human cortical membrane to Ki for central benzodiazepine receptor in human cortical membrane in presence of 50 uM GABA; type: cell membranes

`CCOC(=O)c1ncn2c1CN=C(c1ccc(C)cc1)c1ccccc1-2` was tested, and the Activity [1] was “Active”, the Activity [2] was 8% and the Ki [3] was 908 nM. The Activity [4] was 8.3%, the Ratio Ki [5] was 0.97 and the Activity [6] was -4%. For the same molecule, the Activity [7] was -4%, the Activity [8] was “Active” and the Ratio Ki [9] was 1.1.

In the case of `CCOC(=O)c1ncn2c1CN=C(c1ccc(F)cc1)c1cc(F)ccc1-2`, the Activity [1] is reported as “Active”, the Activity [2] is reported as -13% and the Ki [3] is reported as 772 nM. It also gave an Activity [4] of 6.5%, a Ratio Ki [5] of 1 and an Activity [6] of -1%. For the same molecule, the Activity [7] was 12%, the Activity [8] was “Active” and the Ratio Ki [9] was 1.05.

— ChEMBL document CHEMBL2169854, “New insight into the central benzodiazepine receptor-ligand interactions: design, synthesis, biological evaluation, and molecular modeling of 3-substituted 6-phenyl-4H-imidazo[1,5-a][1,4]benzodiazepines and related compounds” (J Med Chem, 2011)
